The source made the active and inactive calls. The rule behind the calls is not given here. Where a SMILES comes first, the peptide text is derived from it. [ ]: non-standard residue; d: D form. ξ: configuration not given here. Dmt = Cc1cc(O)cc(C)c1C[C@H](N)C(=O)O; NMeY = CN[CH](Cc1ccc(O)cc1)C(=O)O; Tic = O=C(O)[CH]1Cc2ccccc2CN1; ξTic = O=C(O)C1Cc2ccccc2CN1
Key:
[1] = biological target: Opioid receptors; mu & delta (Rattus norvegicus) (UniProt P33533+P33535); assay: Ratio of the affinity for delta and mu opioid receptors (Ki mu/Ki delta) shows delta opioid receptor selectivity; assay type: protein assay
Chain of Opioid receptors; mu & delta (Rattus norvegicus) (P33533 whole entry, looked up): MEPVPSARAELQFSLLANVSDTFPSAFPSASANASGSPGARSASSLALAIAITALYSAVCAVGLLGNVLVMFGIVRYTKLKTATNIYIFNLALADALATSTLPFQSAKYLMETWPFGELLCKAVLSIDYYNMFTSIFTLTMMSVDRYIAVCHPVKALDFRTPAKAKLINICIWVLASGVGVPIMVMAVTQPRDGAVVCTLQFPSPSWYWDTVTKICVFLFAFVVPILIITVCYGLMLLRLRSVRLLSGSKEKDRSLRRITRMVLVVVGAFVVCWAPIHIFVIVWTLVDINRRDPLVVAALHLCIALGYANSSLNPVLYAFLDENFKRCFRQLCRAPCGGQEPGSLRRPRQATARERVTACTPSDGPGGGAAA
Chain of Opioid receptors; mu & delta (Rattus norvegicus) (P33535 whole entry, looked up): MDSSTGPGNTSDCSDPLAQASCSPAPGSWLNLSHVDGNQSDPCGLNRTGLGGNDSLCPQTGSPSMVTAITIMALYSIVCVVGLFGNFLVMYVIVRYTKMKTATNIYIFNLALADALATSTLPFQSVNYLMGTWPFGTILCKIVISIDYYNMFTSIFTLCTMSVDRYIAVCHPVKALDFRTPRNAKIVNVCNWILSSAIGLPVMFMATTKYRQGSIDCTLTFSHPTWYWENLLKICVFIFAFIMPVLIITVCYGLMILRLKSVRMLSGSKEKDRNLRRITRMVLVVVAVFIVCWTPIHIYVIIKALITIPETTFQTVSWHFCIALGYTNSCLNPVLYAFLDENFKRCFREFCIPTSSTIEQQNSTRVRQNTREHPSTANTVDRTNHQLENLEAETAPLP

Mu-type opioid receptor [2] = biological target: Mu-type opioid receptor (Rattus norvegicus, UniProt P33535); assay: Binding affinity for Opioid receptor mu 1 by displacement of [3H]- DAGO
Chain of Mu-type opioid receptor (Rattus norvegicus, UniProt P33535) (P33535 whole entry): as the sequence (P33535 whole entry, looked up) above
Outline: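 Rat brain (Sprague–Dawley, minus cerebellum) synaptosomal membranes, preincubated to strip endogenous opioids. Equilibrium displacement of [3H]DPDPE (δ) or [3H]DAGO (μ); nonspecific binding defined with 2 μM unlabeled ligand. Peptides spanned 3–4 log units. Duplicates, ≥3 membrane preparations; Ki by Cheng–Prusoff; mean ± SEM, n = independent preparations.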

[3] = biological target: T1, Delta-type opioid receptor (Rattus norvegicus, UniProt P33533); assay: Binding affinity for Opioid receptor delta 1 by displacement of [3H]- DPDPE
T1 sequence (P33533 whole entry): as the sequence (P33533 whole entry, looked up) above
Outline: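 Rat brain (Sprague–Dawley, minus cerebellum) synaptosomal membranes, preincubated to strip endogenous opioids. Equilibrium displacement of [3H]DPDPE (δ) or [3H]DAGO (μ); nonspecific binding defined with 2 μM unlabeled ligand. Peptides spanned 3–4 log units.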

[4] = tested on: Delta-type opioid receptor; assay: GPI/MVD ratio is based on Ke (antilog of pA2 value of antagonistic activity of compound for delta opioid receptor) and IC50 values; assay type: functional
[5] = biological target: Mu-type opioid receptor (Cavia porcellus) (UniProt P97266); assay: Antagonist activity against Opioid receptor mu 1 in guinea pig ileum assay; '-' indicates inactive; assay type: functional, tissue-based
Chain of Mu-type opioid receptor (Cavia porcellus) (P97266 whole entry): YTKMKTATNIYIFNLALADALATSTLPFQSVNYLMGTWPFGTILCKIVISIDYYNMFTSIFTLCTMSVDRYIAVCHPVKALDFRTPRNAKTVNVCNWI
Outline: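 Electrically stimulated mouse vas deferens or guinea pig ileum strips in Krebs' solution; agonist concentration–response curves run without and with rising antagonist concentrations; pA2 by Schild (Arunlakshana–Schild) analysis.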

[6] = biological target: Delta-type opioid receptor (Mus musculus) (UniProt P32300); settings: Vas deferens
Chain of Delta-type opioid receptor (Mus musculus) (P32300 whole entry): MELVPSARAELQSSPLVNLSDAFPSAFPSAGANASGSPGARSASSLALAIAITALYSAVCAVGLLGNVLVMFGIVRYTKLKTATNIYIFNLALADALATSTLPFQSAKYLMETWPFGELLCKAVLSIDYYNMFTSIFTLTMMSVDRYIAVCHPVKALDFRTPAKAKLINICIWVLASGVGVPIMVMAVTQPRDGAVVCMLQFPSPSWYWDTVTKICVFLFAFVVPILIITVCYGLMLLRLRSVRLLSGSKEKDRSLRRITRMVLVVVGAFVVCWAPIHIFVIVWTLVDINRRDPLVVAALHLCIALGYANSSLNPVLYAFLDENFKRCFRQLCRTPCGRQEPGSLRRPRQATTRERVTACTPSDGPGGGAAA

Mu-type opioid receptor [7] = biological target: T2, Mu-type opioid receptor (Cavia porcellus, UniProt P97266); assay: Inhibitory activity against Opioid receptor mu 1 in an in vitro guinea pig ileum assay; assay type: tissue-based
T2 sequence (P97266 whole entry): as the sequence (P97266 whole entry) above

Mu-type opioid receptor [8] = biological target: T2, Mu-type opioid receptor; assay: Inhibitory activity against Opioid receptor mu 1 in an in vitro guinea pig ileum assay; '-' indicates inactive; assay type: tissue-based
[9] = biological target: Mu-type opioid receptor (Cavia porcellus) (UniProt P97266); settings: Ileum
[10] = biological target: Delta-type opioid receptor (Mus musculus) (UniProt P32300); settings: Vas deferens; remark: listed apart in the source
Mu-type opioid receptor [11] = biological target: T2, Mu-type opioid receptor; assay: Antagonist activity against Opioid receptor mu 1 iin a guinea pig ileum assay
[12] = biological target: Delta-type opioid receptor (Mus musculus, UniProt P32300); assay: Antagonist activity against Opioid receptor delta 1 in mouse vas deferens assay
Chain of Delta-type opioid receptor (Mus musculus, UniProt P32300) (P32300 whole entry): as the sequence (P32300 whole entry) above

[13] = biological target: T1, Delta-type opioid receptor; assay: Agonist activity for Opioid receptor delta 1; assay type: functional

Row | SMILES | Ratio [1] | Ki (Mu-type opioid receptor [2]) | Ki [3] | Ratio [4] | pA2 [5] | IC50 (Mu-type opioid receptor [7]) | Kb [12] | also measured
1 | CN(C)[C@@H](Cc1ccc(O)cc1)C(=O)N1Cc2ccccc2CC1C(=O)O (some centres undefined) | 265 | 11500 nM | 43.5 nM |  |  |  |  | 
2 | Cc1cc(O)cc(C)c1C[C@H](N)C(=O)N1Cc2ccccc2C[C@H]1C(=O)NC(C)C(=O)O (some centres undefined) | 20400 |  |  | > 2500 | inactive |  |  | pA2 [6]: 8.4
3 | Cc1cc(O)cc(C)c1C[C@H](N)C(=O)N1Cc2ccccc2C[C@H]1C(=O)O |  |  |  |  | inactive | > 10000 nM |  | pA2 [6]: 8.2
4 | Oc1ccc2c3c1O[C@H]1c4[nH]c5ccccc5c4C[C@@]4(O)[C@@H](C2)N(CC2CC2)CC[C@]314 [NALTRINDOLE] |  |  |  | 76 |  |  |  | IC50 (Mu-type opioid receptor [8]): Not Active; pA2 [9]: 7.3; pA2 [6]: 9.2
5 | Cc1cc(O)cc(C)c1CC(N)C(=O)N1Cc2ccccc2C[C@H]1C(=O)O (single isomer, unassigned) |  | 11000 nM |  |  | inactive |  |  | IC50 (Mu-type opioid receptor [8]): Not Active; pA2 [10]: inactive
6 | Cc1cc(O)cc(C)c1C[C@@H](C(=O)N1Cc2ccccc2CC1C(=O)O)N(C)C (some centres undefined) | 20600 | 2440 nM | 0.118 nM | 5640 |  |  | 0.398 nM | IC50 (Mu-type opioid receptor [8]): Not Active; Kb (Mu-type opioid receptor [11]): 1580 nM
7 | Cc1cc(O)cc(C)c1C[C@@H](N)C(=O)N1Cc2ccccc2C[C@H]1C(=O)N[C@@H](C)C(=O)O | 197 | 2560 nM | 13 nM | > 88 | inactive | > 10000 nM |  | pA2 [6]: 6.9
8 | CN[C@@H](Cc1c(C)cc(O)cc1C)C(=O)N1Cc2ccccc2CC1C(=O)O (some centres undefined) | 1870 | 379 nM | 0.203 nM | > 3570 | inactive | > 10000 nM | 3.16 nM | 
9 | N[C@@H](Cc1ccc(O)cc1)C(=O)N1Cc2ccccc2C[C@H]1C(=O)O (H-Tyr-[Tic]-OH) | 148 | 28400 nM | 192 nM |  |  |  |  | 
10 | CN[C@H](Cc1c(C)cc(O)cc1C)C(=O)N1Cc2ccccc2CC1C(=O)O (some centres undefined) | 628 | 2000 nM | 3.19 nM | > 71 | inactive | > 10000 nM | 158 nM | 
11 | Cc1cc(O)cc(C)c1C[C@H](C(=O)N1Cc2ccccc2CC1C(=O)O)N(C)C (some centres undefined) | 2280 | 13100 nM | 5.74 nM | > 4200 | inactive | > 10000 nM | 2.51 nM | 
12 | CN[C@H](Cc1c(C)cc(O)cc1C)C(=O)N1Cc2ccccc2C[C@H]1C(=O)N[C@@H](C)C(=O)O | 181 | 19200 nM | 106 nM |  |  |  |  | 
13 | Cc1cc(O)cc(C)c1C[C@@H](C(=O)N1Cc2ccccc2CC1C(N)=O)N(C)C (some centres undefined) | 1660 | 511 nM | 0.309 nM | 4500 |  |  | 0.126 nM | IC50 (Mu-type opioid receptor [8]): Not Active; Kb (Mu-type opioid receptor [11]): 501 nM
14 | CC(C)[C@H](NC(=O)[C@H](CC(=O)O)NC(=O)[C@H](Cc1ccccc1)NC(=O)[C@@H](C)NC(=O)[C@@H](N)Cc1ccc(O)cc1)C(=O)N[C@H](C(=O)NCC(N)=O)C(C)C [DELTORPHIN C] |  |  |  |  |  |  |  | IC50 [13]: 0.54 nM
15 | Cc1cc(O)cc(C)c1C[C@H](N)C(=O)N1Cc2ccccc2C[C@H]1C(=O)N[C@@H](C)C(=O)O |  |  |  |  |  | > 10000 nM |  | 
16 | CN[C@@H](Cc1c(C)cc(O)cc1C)C(=O)N1Cc2ccccc2C[C@H]1C(=O)N[C@@H](C)C(=O)O | 43000 | 5850 nM | 0.136 nM | > 7100 | inactive | > 10000 nM | 1.58 nM | 
17 | CN[C@@H](Cc1c(C)cc(O)cc1C)C(=O)N1Cc2ccccc2CC1C(N)=O (some centres undefined) | 2490 | 955 nM | 0.383 nM | > 4550 |  | > 10000 nM | 2.51 nM | 
18 | Cc1cc(O)cc(C)c1C[C@H](N)C(=O)N1Cc2ccccc2CC1C(N)=O (some centres undefined) (H-[Dmt]-[ξTic]-NH2) |  |  | 1.22 nM |  |  |  |  | 
19 | Cc1cc(O)cc(C)c1C[C@H](C(=O)N1Cc2ccccc2C[C@H]1C(=O)N[C@@H](C)C(=O)O)N(C)C | 176 | 19000 nM | 108 nM |  |  |  |  | 
20 | Cc1cc(O)cc(C)c1CC(C)C(=O)N1Cc2ccccc2CC1C(=O)O (centres undefined) | 55 | 71400 nM | 1300 nM |  |  |  |  | 
21 | Cc1cc(O)cc(C)c1C[C@@H](C(=O)N1Cc2ccccc2C[C@H]1C(=O)N[C@@H](C)C(=O)O)N(C)C | 20000 | 1520 nM | 0.0755 nM | 7180 |  |  | 0.251 nM | IC50 (Mu-type opioid receptor [8]): Not Active; Kb (Mu-type opioid receptor [11]): 1580 nM
22 | CNC(Cc1ccc(O)cc1)C(=O)N1Cc2ccccc2CC1C(=O)O (centres undefined) (H-[NMeY]-[Tic]-OH; configuration not given here) | 166 | 12400 nM | 74.7 nM |  |  |  |  | 
23 | CN[C@H](Cc1c(C)cc(O)cc1C)C(=O)N1Cc2ccccc2CC1C(N)=O (some centres undefined) | 119 | 1330 nM | 11.2 nM |  | inactive |  |  | IC50 (Mu-type opioid receptor [8]): Not Active; pA2 [10]: inactive

Source: ChEMBL document CHEMBL1130156, “Evolution of the Dmt-Tic pharmacophore: N-terminal methylated derivatives with extraordinary delta opioid antagonist activity” (J Med Chem, 1997)
